According to ChEMBL document CHEMBL5321292, “Targeting Cytotoxic Agents through EGFR-Mediated Covalent Binding and Release” (J Med Chem, 2023):
Calls of active or inactive are those of the source. No cut-off for these calls is given here.

Tests used:
[1] = Stability of compound assessed as formation of 5-fluorouracil by measuring half life
[2] = biological target: Epidermal growth factor receptor (Mus musculus, UniProt Q01279); test: Inhibition of C-terminal his6-tagged mouse EGFR by TR-FRET assay
[3] = biological target: T1, Epidermal growth factor receptor (Homo sapiens, UniProt P00533); test: Inhibition of EGFR in human A-431 cells incubated for 2.5 hrs by HTRF analysis; format: cell-based
Method in brief: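 A431 cells plated at 20 000/well and allowed to adhere for 24 h. Treated 2.5 h in duplicate (0.1% DMSO), then stimulated with 100 ng/mL EGF for 30 min. Lysed 30 min at room temperature. HTRF measured pEGFR (Tyr1068) and total EGFR at 665/620 nm. Values taken as pEGFR/total EGFR ratio, expressed as % of 0 μM control.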

[4] = biological target: T1, Epidermal growth factor receptor; test: Inhibition of EGFR phosphorylation in human A-431 cells at 10 uM incubated for 4 hr by Western blot analysis; format: cell-based
Method in brief: (§1)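 A431 cells treated for 4 h and lysed in Phosphosafe buffer with protease inhibitors. Western blot probed with anti-EGFR and anti-pEGFR primary antibodies (1:1000 in 5% BSA) plus a loading control, then HRP-conjugated secondary antibodies. Bands detected by ECL.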

[5] = biological target: T1, Epidermal growth factor receptor; test: Inhibition of EGFR phosphorylation in human A-431 cells at 1 uM incubated for 4 hr by Western blot analysis; format: cell-based
Method in brief: as §1

A-431 [6] = test: Antiproliferative activity against human A-431 cells assessed as cell growth inhibition measured after 72 hrs by SRB assay; format: functional, cell-based; details: A-431, read-out: pGI50 (converted)
[7] = biological target: T1, Epidermal growth factor receptor; test: Inhibition of EGFR phosphorylation in human A-431 cells incubated for 4 hr
A-431 [8] = test: Antiproliferative activity against human A-431 cells assessed as cell growth inhibition measured after 72 hrs in presence of 5-fluorouracil by SRB assay; format: functional, cell-based; details: A-431, 72 h
Method in brief: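 A431 cells (ECACC) seeded day 0 at exponential-growth density in DMEM + 10% FBS. Compound diluted in medium and added day 1, final DMSO 0.1%. Incubated 72 h at 37 °C, 5% CO2. Fixed with 50% TCA at 4 °C for 1 h, stained with 0.4% SRB for 30 min, washed with 1% AcOH, solubilised in 10 mM Tris pH 10.5. Absorbance read at 570 nm.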

T1 sequence (P00533 whole entry): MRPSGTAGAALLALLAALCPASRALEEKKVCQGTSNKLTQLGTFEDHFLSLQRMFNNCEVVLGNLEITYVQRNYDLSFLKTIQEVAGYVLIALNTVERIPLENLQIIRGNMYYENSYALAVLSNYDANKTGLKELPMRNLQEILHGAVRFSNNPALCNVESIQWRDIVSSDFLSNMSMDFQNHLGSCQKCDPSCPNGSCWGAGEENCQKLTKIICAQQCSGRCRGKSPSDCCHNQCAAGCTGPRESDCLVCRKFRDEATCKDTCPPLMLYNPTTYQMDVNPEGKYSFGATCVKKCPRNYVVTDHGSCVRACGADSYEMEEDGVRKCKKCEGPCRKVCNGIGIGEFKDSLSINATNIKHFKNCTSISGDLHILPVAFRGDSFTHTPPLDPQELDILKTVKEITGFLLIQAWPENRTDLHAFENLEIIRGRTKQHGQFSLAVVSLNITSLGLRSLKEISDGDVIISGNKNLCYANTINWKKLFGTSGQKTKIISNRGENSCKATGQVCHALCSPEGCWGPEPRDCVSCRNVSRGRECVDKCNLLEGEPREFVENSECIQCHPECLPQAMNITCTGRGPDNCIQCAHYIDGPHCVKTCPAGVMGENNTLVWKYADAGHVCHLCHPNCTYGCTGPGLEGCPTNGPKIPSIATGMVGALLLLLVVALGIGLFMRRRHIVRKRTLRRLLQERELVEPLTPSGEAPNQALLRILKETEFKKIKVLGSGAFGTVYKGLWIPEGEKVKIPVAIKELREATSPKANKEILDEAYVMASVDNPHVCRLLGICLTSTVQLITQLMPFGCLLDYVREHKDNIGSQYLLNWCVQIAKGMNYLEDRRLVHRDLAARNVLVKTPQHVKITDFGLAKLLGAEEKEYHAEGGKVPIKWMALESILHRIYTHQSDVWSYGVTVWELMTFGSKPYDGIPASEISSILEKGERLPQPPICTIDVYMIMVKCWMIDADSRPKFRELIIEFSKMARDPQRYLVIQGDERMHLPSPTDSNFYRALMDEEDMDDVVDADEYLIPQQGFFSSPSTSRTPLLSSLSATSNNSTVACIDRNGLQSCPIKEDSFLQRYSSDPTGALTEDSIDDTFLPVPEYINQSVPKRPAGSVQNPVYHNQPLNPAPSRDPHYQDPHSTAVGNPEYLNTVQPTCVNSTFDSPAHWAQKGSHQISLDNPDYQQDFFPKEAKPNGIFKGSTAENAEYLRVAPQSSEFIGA
Chain of Epidermal growth factor receptor (Mus musculus, UniProt Q01279) (Q01279 whole entry): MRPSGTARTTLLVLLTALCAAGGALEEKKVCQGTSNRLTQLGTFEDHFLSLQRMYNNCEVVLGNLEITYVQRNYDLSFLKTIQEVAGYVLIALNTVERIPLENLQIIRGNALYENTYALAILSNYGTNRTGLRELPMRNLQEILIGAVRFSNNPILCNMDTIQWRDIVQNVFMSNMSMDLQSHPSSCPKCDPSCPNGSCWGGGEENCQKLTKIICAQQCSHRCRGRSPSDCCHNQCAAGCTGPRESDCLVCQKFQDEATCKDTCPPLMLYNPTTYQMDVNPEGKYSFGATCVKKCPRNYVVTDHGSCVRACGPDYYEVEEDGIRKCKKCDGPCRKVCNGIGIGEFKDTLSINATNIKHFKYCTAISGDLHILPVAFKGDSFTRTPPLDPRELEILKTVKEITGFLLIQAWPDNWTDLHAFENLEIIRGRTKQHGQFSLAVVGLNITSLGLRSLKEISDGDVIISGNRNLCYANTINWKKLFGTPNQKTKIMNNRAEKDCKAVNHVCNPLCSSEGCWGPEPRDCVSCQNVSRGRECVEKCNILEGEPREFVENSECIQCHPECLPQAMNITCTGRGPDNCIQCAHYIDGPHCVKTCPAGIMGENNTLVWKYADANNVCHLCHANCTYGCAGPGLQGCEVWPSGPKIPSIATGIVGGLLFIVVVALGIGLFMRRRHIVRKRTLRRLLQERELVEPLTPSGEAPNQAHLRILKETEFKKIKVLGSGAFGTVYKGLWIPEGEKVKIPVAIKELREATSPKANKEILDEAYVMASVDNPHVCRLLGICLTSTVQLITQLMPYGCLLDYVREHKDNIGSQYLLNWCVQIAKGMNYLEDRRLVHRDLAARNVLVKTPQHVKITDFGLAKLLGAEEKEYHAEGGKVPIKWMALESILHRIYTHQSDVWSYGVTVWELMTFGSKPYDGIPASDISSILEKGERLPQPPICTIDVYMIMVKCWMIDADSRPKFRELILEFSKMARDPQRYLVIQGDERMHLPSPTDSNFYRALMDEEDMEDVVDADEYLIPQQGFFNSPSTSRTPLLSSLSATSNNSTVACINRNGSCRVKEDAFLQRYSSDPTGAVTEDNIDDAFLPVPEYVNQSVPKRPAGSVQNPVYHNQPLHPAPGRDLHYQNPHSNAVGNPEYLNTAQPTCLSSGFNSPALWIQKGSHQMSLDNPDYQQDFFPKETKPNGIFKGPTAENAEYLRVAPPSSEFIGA

O=C(/C=C/n1cc(F)c(=O)[nH]c1=O)Cc1ccccc1
t1/2 [1]: ~ 36 hr

N#Cc1ccc(OC(=O)/C=C/n2cc(F)c(=O)[nH]c2=O)cc1
t1/2 [1]: 2.5 h

O=C(/C=C/n1cc(F)c(=O)[nH]c1=O)Oc1ccc([N+](=O)[O-])cc1
t1/2 [1]: 0.1 h

O=C(/C=C/n1cc(F)c(=O)[nH]c1=O)Oc1ccc(F)cc1
t1/2 [1]: 3 h

COc1cc2ncnc(Nc3ccc(F)c(Cl)c3)c2cc1OC(=O)/C=C/n1cc(F)c(=O)[nH]c1=O
IC50 [2]: 0.158 µM
IC50 [3]: 0.0158 µM
inhibition [4]: Active
inhibition [5]: inactive
GI50 (A-431 [6]): 5.01 µM
IC50 [7]: 0.0158 µM

COc1cc2ncnc(Nc3ccc(F)c(Cl)c3)c2cc1NC(=O)/C=C/n1cc(F)c(=O)[nH]c1=O
IC50 [2]: 0.0501 µM
IC50 [3]: 2.51 µM
IC50 [7]: 2.51 µM

COc1ccc(OC(=O)/C=C/n2cc(F)c(=O)[nH]c2=O)cc1
t1/2 [1]: 36 h

COCCOCCOc1ccc(NC(=O)/C=C/n2cc(F)c(=O)[nH]c2=O)cc1
t1/2 [1]: 10 h

COc1cc2ncnc(Nc3ccc(F)c(Cl)c3)c2cc1OC(=O)/C=C/CN1CCCCC1
inhibition [5]: Active
IC50 (A-431 [8]): 0.631 µM

O=C(/C=C/n1cc(F)c(=O)[nH]c1=O)Oc1ccc(Cl)cc1
t1/2 [1]: 2.9 h
